ChEMBL document CHEMBL1240433, “Design, synthesis, and antitubercular evaluation of novel series of 3-benzofuran-5-aryl-1-pyrazolyl-pyridylmethanone and 3-benzofuran-5-aryl-1-pyrazolylcarbonyl-4-oxo-naphthyridin analogs” (Eur J Med Chem, 2010)
Converted amounts (≈) assume the structure as drawn.

Test system: Mycobacterium tuberculosis
Test: Antitubercular activity against multidrug-resistant Mycobacterium tuberculosis H37Rv after 6 weeks
Type: functional
Method in brief: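 Lowenstein-Jensen slope assay. DMSO stocks of 250 and 10 µg/mL were each mixed 0.8 mL into 7.2 mL L.J. medium, then inspissated at 75-80 °C for 3 days. A loopful of culture was dispersed with glass beads in sterile water by vortexing for 2 min and streaked onto the slopes. DMSO-only and drug-free media served as controls. Bacterial counts were read after 6 weeks at 37 °C.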

Work on `O=C(c1ccncc1)N1N=C(c2cc3ccccc3o2)CC1c1ccc(Cl)cc1` (stereo not given) yielded an MIC of 10.6 µg/mL (≈ 26.4 µM).

`O=C(c1ccncc1)N1N=C(c2cc3ccccc3o2)CC1c1ccccc1O` (stereo not given) gave an MIC of 6.2 µg/mL (≈ 16.2 µM).

Compound `CCn1cc(C(=O)N2N=C(c3cc4ccccc4o3)CC2c2ccco2)c(=O)c2ccc(C)nc21` (stereo not given) has an MIC of 8.5 µg/mL (≈ 18.2 µM).

Work on `CCn1cc(C(=O)N2N=C(c3cc4ccccc4o3)CC2c2cccc([N+](=O)[O-])c2)c(=O)c2ccc(C)nc21` (stereo not given) yielded an MIC of 3.7 µg/mL (≈ 7.09 µM).

Work on `CCn1cc(C(=O)N2N=C(c3cc4ccccc4o3)CC2/C=C/c2ccccc2)c(=O)c2ccc(C)nc21` (stereo not given) yielded an MIC of 7.4 µg/mL (≈ 14.7 µM).

Compound `CCn1cc(C(=O)N2N=C(c3cc4ccccc4o3)CC2c2ccccc2OC)c(=O)c2ccc(C)nc21` (stereo not given) has an MIC of 8.5 µg/mL (≈ 16.8 µM).

With `O=C(c1ccncc1)N1N=C(c2cc3ccccc3o2)CC1c1cccc([N+](=O)[O-])c1` (stereo not given) the MIC was 6.9 µg/mL (≈ 16.7 µM).

`O=C(c1ccncc1)N1N=C(c2cc3ccccc3o2)CC1c1ccccc1Cl` (stereo not given) showed an MIC of 9.5 µg/mL (≈ 23.6 µM).

Work on `O=C(c1ccncc1)N1N=C(c2cc3ccccc3o2)CC1c1ccco1` (stereo not given) yielded an MIC of 10.4 µg/mL (≈ 29.1 µM).

Work on `O=C(c1ccncc1)N1N=C(c2cc3ccccc3o2)CC1c1ccc(O)cc1` (stereo not given) yielded an MIC of 6.2 µg/mL (≈ 16.2 µM).

Compound `O=C(c1ccncc1)N1N=C(c2cc3ccccc3o2)CC1c1ccccc1` (stereo not given) has an MIC of 9.5 µg/mL (≈ 25.9 µM).

`CCn1cc(C(=O)N2N=C(c3cc4ccccc4o3)CC2c2ccc(OC)cc2)c(=O)c2ccc(C)nc21` (stereo not given) gave an MIC of 8.5 µg/mL (≈ 16.8 µM).

In the case of `NNC(=O)c1ccncc1` [ISONIAZID], the MIC is reported as 8.5 µg/mL (≈ 62 µM).

In the case of `CN(C)c1ccc(C2CC(c3cc4ccccc4o3)=NN2C(=O)c2ccncc2)cc1` (stereo not given), the MIC is reported as 11.5 µg/mL (≈ 28 µM).

With `COc1ccc(C2CC(c3cc4ccccc4o3)=NN2C(=O)c2ccncc2)cc1` (stereo not given) the MIC was 5.5 µg/mL (≈ 13.8 µM).

For `CCn1cc(C(=O)N2N=C(c3cc4ccccc4o3)CC2c2ccccc2O)c(=O)c2ccc(C)nc21` (stereo not given), the MIC was 6.4 µg/mL (≈ 13 µM).

Work on `CCn1cc(C(=O)N2N=C(c3cc4ccccc4o3)CC2c2ccc(Cl)cc2)c(=O)c2ccc(C)nc21` (stereo not given) yielded an MIC of 6.3 µg/mL (≈ 12.3 µM).

Compound `CCn1cc(C(=O)N2N=C(c3cc4ccccc4o3)CC2c2ccccc2Cl)c(=O)c2ccc(C)nc21` (stereo not given) has an MIC of 8.4 µg/mL (≈ 16.4 µM).

Work on `O=C(c1ccncc1)N1N=C(c2cc3ccccc3o2)CC1c1ccccc1[N+](=O)[O-]` (stereo not given) yielded an MIC of 7.5 µg/mL (≈ 18.2 µM).

Compound `COc1ccccc1C1CC(c2cc3ccccc3o2)=NN1C(=O)c1ccncc1` (stereo not given) has an MIC of 5.7 µg/mL (≈ 14.3 µM).

`CCn1cc(C(=O)N2N=C(c3cc4ccccc4o3)CC2c2ccc(OC)cc2O)c(=O)c2ccc(C)nc21` (stereo not given) was tested, and the MIC was 5.4 µg/mL (≈ 10.3 µM).

In the case of `CCn1cc(C(=O)N2N=C(c3cc4ccccc4o3)CC2c2ccccc2)c(=O)c2ccc(C)nc21` (stereo not given), the MIC is reported as 10.8 µg/mL (≈ 22.7 µM).

For `CCn1cc(C(=O)N2N=C(c3cc4ccccc4o3)CC2c2ccc(N(C)C)cc2)c(=O)c2ccc(C)nc21` (stereo not given), the MIC was 10.6 µg/mL (≈ 20.4 µM).

Compound `CO[C@H]1/C=C/O[C@@]2(C)Oc3c(C)c(O)c4c(O)c(c(/C=N/N5CCN(C)CC5)c(O)c4c3C2=O)NC(=O)/C(C)=C\C=C\[C@H](C)[C@H](O)[C@@H](C)[C@@H](O)[C@@H](C)[C@H](OC(C)=O)[C@@H]1C` [RIFAMPIN] has an MIC of 4.2 µg/mL (≈ 5.1 µM).

`CCn1cc(C(=O)N2N=C(c3cc4ccccc4o3)CC2c2ccccc2C(=O)O)c(=O)c2ccc(C)nc21` (stereo not given) showed an MIC of 7.8 µg/mL (≈ 15 µM).

Work on `O=C(c1ccncc1)N1N=C(c2cc3ccccc3o2)CC1/C=C/c1ccccc1` (stereo not given) yielded an MIC of 7.5 µg/mL (≈ 19.1 µM).

For `COc1ccc(C2CC(c3cc4ccccc4o3)=NN2C(=O)c2ccncc2)c(O)c1` (stereo not given), the MIC was 4.5 µg/mL (≈ 10.9 µM).

`O=C(O)c1ccccc1C1CC(c2cc3ccccc3o2)=NN1C(=O)c1ccncc1` (stereo not given) gave an MIC of 3.2 µg/mL (≈ 7.78 µM).

With `CCn1cc(C(=O)N2N=C(c3cc4ccccc4o3)CC2c2ccccc2[N+](=O)[O-])c(=O)c2ccc(C)nc21` (stereo not given) the MIC was 3.6 µg/mL (≈ 6.9 µM).

For `CCn1cc(C(=O)N2N=C(c3cc4ccccc4o3)CC2c2ccc(O)cc2)c(=O)c2ccc(C)nc21` (stereo not given), the MIC was 3.8 µg/mL (≈ 7.72 µM).
